Measured values taken from ChEMBL document CHEMBL3407486, “Additivity or cooperativity: which model can predict the influence of simultaneous incorporation of two or more functionalities in a ligand molecule?” (Eur J Med Chem, 2015).

Target: T1, Thermolysin (Bacillus thermoproteolyticus, UniProt P00800)
T1 sequence (P00800 whole entry): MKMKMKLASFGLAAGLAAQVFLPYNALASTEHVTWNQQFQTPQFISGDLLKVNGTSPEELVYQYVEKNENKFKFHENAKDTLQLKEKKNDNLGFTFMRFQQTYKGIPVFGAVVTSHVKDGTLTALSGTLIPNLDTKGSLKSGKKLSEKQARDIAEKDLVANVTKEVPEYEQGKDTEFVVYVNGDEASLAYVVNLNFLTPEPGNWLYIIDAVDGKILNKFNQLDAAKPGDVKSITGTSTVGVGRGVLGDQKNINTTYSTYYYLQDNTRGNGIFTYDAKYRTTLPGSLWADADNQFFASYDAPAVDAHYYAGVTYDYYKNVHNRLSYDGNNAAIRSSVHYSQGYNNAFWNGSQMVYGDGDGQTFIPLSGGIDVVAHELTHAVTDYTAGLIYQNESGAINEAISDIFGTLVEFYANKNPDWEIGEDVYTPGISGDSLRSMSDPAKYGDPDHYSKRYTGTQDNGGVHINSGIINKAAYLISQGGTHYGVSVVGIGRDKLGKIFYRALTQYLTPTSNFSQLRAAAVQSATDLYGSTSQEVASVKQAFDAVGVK
Assay: Inhibition of Bacillus thermoproteolyticus TLN using 2-furanacryloyl-Gly-Leu-NH2 substrate by biochemical assay
Summary of the method: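 Read photometrically at 345 nm, 25.0 ± 0.2 °C, in 0.05 M Tris with 0.02 M CaCl2, 2.5 M NaBr, 1.25% DMF, pH 7.3. Final enzyme ~8 nM (stock quantified by A280). Inhibitor spanned 0.5Ki–10Ki. IC50 from υ0/υi vs [I] plots (Ki above 30 nM) or Henderson plots (below). Ki via Cheng-Prusoff (Km 3.9 ± 0.6 mM), averaged over at least three determinations.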

| Ki | SMILES |
| --- | --- |
| 5920 nM | CC(C)C[C@H](NC(=O)[C@H](C)NP(=O)(O)CNC(=O)OCc1ccccc1)C(=O)O |
| 596 nM | CC[C@H](NP(=O)(O)CNC(=O)OCc1ccccc1)C(=O)N[C@@H](CC(C)C)C(=O)O |
| 29 nM | CCC[C@H](NP(=O)(O)CNC(=O)OCc1ccccc1)C(=O)N[C@@H](CC(C)C)C(=O)O |
| 10 nM | CC(C)C[C@H](NC(=O)[C@H](CC(C)C)NP(=O)(O)CNC(=O)OCc1ccccc1)C(=O)O |
| 100 nM | CC(C)C[C@H](NP(=O)(O)CNC(=O)OCc1ccccc1)C(=O)NCC(C)(C)C |
| 4.9 nM | CC[C@H](NC(=O)[C@H](CC(C)C)NP(=O)(O)CNC(=O)OCc1ccccc1)C(=O)O |
| 5.5 nM | CCC[C@H](NC(=O)[C@H](CC(C)C)NP(=O)(O)CNC(=O)OCc1ccccc1)C(=O)O |
| 5.3 nM | CCCC[C@H](NC(=O)[C@H](CC(C)C)NP(=O)(O)CNC(=O)OCc1ccccc1)C(=O)O |
| 5.8 nM | CC(C)C[C@H](NP(=O)(O)CNC(=O)OCc1ccccc1)C(=O)N[C@H](C(=O)O)C(C)C |
| 31 nM | CC(C)C[C@H](NP(=O)(O)CNC(=O)OCc1ccccc1)C(=O)N[C@H](C(=O)O)C(C)(C)C |
| 12 nM | CCC(C)[C@H](NC(=O)[C@H](CC(C)C)NP(=O)(O)CNC(=O)OCc1ccccc1)C(=O)O (some centres undefined) |
| 40 nM | CC(C)C[C@H](NP(=O)(O)CNC(=O)OCc1ccccc1)C(=O)N[C@@H](CC(C)(C)C)C(=O)O |

More lines, now with the values behind:

| SMILES | Ki |
| --- | --- |
| C[C@H](NP(=O)(O)CNC(=O)OCc1ccccc1)C(=O)NCCc1ccccc1 | 45200 nM |
| CC(C)CCNC(=O)[C@H](C)NP(=O)(O)CNC(=O)OCc1ccccc1 | 19500 nM |
| CC[C@H](NP(=O)(O)CNC(=O)OCc1ccccc1)C(=O)NCCC(C)C | 1970 nM |
| CCC[C@H](NP(=O)(O)CNC(=O)OCc1ccccc1)C(=O)NCCC(C)C | 219 nM |
| CC(C)CCNC(=O)[C@H](CC(C)C)NP(=O)(O)CNC(=O)OCc1ccccc1 | 69 nM |
| CCCNC(=O)[C@H](CC(C)C)NP(=O)(O)CNC(=O)OCc1ccccc1 | 60 nM |
| CCCCNC(=O)[C@H](CC(C)C)NP(=O)(O)CNC(=O)OCc1ccccc1 | 67 nM |
| CCCCCNC(=O)[C@H](CC(C)C)NP(=O)(O)CNC(=O)OCc1ccccc1 | 59 nM |
| CC(C)CNC(=O)[C@H](CC(C)C)NP(=O)(O)CNC(=O)OCc1ccccc1 | 37 nM |
| CCC(C)CNC(=O)[C@H](CC(C)C)NP(=O)(O)CNC(=O)OCc1ccccc1 (some centres undefined) | 26 nM |
| CC(C)C[C@H](NP(=O)(O)CNC(=O)OCc1ccccc1)C(=O)NCCC(C)(C)C | 43 nM |
| CC(C)C[C@H](NP(=O)(O)CNC(=O)OCc1ccccc1)C(=O)NCCc1ccccc1 | 296 nM |
| CC(C)C[C@H](NP(=O)(O)CNC(=O)OCc1ccccc1)C(=O)NCCc1cccs1 | 189 nM |
| CC(C)C[C@H](NP(=O)(O)CNC(=O)OCc1ccccc1)C(=O)N[C@@H](Cc1cccs1)C(=O)O | 24 nM |
| CNC(=O)[C@H](C)NP(=O)(O)CNC(=O)OCc1ccccc1 | 185000 nM |
| CCNC(=O)[C@H](C)NP(=O)(O)CNC(=O)OCc1ccccc1 | 56200 nM |
| CCCNC(=O)[C@H](C)NP(=O)(O)CNC(=O)OCc1ccccc1 | 12400 nM |
| C[C@H](NP(=O)(O)CNC(=O)OCc1ccccc1)C(=O)NCC(=O)O | 189000 nM |
| C[C@H](NC(=O)[C@H](C)NP(=O)(O)CNC(=O)OCc1ccccc1)C(=O)O | 7200 nM |
| CC[C@H](NC(=O)[C@H](C)NP(=O)(O)CNC(=O)OCc1ccccc1)C(=O)O | 1370 nM |
| C[C@H](NP(=O)(O)CNC(=O)OCc1ccccc1)C(=O)N[C@@H](Cc1ccccc1)C(=O)O | 31100 nM |
| CC(C)C[C@H](NP(=O)(O)CNC(=O)OCc1ccccc1)C(=O)N[C@@H](Cc1ccccc1)C(=O)O | 54 nM |
